Measurements reported in BindingDB's records for doi:10.1021/jm030056e (Glaxosmithkline, 2003).
pIC50: −log10 of the molar value. Values belong to the compound of their own block, whether it stands above or below them.

Key:
[1] = target: cGMP-specific 3',5'-cyclic phosphodiesterase (Bos taurus, UniProt Q28156); experiment: Inhibitory activity against bovine PDE5 (phosphodiesterase-5).
[2] = target: cGMP-dependent 3',5'-cyclic phosphodiesterase (Homo sapiens, UniProt O00408); experiment: Inhibition of human recombinant PDE2 (phosphodiesterase 2)
Outline: (§1)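 Incubated 30 min at 30 °C under initial-velocity conditions (≤10-15% hydrolysis). Product separated on QAE Sephadex and counted by scintillation; final DMSO 2%.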

Phosphodiesterase = Phosphodiesterase (Bos taurus, UniProt E1BN64); experiment: Inhibition of bovine aorta PDE3 (phosphodiesterase 3); outline: as §1
Chain of Phosphodiesterase (E1BN64 whole entry): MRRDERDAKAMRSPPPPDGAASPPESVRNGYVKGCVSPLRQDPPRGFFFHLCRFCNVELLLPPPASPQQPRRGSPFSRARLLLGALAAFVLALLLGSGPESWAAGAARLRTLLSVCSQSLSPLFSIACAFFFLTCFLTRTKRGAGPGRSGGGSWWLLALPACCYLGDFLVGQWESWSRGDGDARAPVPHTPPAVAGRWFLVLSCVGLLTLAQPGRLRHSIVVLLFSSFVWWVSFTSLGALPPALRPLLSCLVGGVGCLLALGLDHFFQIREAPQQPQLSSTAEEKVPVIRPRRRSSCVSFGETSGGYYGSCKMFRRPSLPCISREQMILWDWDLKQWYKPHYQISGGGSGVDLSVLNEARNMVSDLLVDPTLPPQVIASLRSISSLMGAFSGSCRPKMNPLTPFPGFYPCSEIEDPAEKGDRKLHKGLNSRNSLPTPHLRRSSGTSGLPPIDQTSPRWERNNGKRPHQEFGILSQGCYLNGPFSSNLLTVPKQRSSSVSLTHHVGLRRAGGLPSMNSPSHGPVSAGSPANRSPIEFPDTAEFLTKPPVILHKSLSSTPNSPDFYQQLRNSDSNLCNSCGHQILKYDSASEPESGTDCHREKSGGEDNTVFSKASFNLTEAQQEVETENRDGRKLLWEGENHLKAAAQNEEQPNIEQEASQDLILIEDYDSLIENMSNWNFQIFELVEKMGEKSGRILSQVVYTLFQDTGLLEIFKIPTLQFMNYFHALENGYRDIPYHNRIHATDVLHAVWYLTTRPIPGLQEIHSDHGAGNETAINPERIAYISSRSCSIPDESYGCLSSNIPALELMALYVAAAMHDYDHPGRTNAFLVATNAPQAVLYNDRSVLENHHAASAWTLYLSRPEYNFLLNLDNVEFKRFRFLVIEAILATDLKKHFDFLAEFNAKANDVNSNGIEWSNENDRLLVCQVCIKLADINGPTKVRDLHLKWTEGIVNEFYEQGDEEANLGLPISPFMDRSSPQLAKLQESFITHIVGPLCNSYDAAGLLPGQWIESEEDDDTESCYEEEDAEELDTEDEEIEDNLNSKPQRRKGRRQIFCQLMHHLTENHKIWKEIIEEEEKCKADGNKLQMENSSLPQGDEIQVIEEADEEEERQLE

Chain of cGMP-dependent 3',5'-cyclic phosphodiesterase (O00408 whole entry): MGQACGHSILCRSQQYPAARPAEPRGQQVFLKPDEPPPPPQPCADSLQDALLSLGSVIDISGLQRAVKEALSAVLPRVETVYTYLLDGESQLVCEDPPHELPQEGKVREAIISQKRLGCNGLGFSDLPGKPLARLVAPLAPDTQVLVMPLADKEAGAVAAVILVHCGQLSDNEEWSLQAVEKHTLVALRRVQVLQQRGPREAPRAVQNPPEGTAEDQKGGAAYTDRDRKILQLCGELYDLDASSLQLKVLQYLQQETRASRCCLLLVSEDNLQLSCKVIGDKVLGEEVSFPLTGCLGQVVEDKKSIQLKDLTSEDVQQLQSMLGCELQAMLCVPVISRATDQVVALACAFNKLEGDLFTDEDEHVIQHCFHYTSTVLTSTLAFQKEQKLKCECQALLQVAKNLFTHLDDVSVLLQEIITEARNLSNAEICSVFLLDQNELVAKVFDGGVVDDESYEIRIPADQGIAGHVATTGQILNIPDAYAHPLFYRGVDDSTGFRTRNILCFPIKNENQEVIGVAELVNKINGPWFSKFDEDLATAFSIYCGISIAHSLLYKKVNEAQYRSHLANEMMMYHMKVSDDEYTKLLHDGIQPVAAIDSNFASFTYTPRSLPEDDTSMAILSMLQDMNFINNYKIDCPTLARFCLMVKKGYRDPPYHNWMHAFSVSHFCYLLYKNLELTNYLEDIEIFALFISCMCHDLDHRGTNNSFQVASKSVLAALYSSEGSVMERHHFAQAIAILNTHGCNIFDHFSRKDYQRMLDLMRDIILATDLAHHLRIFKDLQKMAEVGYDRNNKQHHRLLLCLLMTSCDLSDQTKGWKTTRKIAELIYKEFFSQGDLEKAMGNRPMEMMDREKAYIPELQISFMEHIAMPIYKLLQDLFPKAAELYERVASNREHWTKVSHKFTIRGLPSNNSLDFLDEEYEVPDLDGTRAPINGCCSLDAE

Structure (SMILES): COc1ccc([C@H]2c3[nH]c4ccccc4c3Cc3c(O)n(CCN4CCCC4)c(=O)n32)cc1
pIC50 [1]: 7.00

Structure (SMILES): CCCCn1c(O)c2n(c1=O)[C@H](c1ccc(OC)cc1)c1[nH]c3ccccc3c1C2 [(3aR,10R)-2-Butyl-10-(4-methoxy-phenyl)-3a,4,9,10-tetrahydro-2,9,10a-triaza-cyclopenta[b]fluorene-1,3-dione]
pIC50 [2]: < 5.00
pIC50 (Phosphodiesterase): < 5.00

Structure (SMILES): COc1ccc([C@@H]2c3[nH]c4ccccc4c3Cc3c(O)n(C4CCCCC4)c(=O)n32)cc1 [(3aR,10R)-2-Cyclohexyl-10-(4-methoxy-phenyl)-3a,4,9,10-tetrahydro-2,9,10a-triaza-cyclopenta[b]fluorene-1,3-dione]
pIC50 [1]: 8.15
pIC50 [2]: < 5.00

Structure (SMILES): COc1ccc([C@H]2c3[nH]c4ccccc4c3Cc3c(O)n(CCN(C)C)c(=O)n32)cc1 [(3aR,10S)-2-(2-Dimethylamino-ethyl)-10-(4-methoxy-phenyl)-3a,4,9,10-tetrahydro-2,9,10a-triaza-cyclopenta[b]fluorene-1,3-dione]
pIC50 [1]: 7.52

Structure (SMILES): CCCCn1c(O)c2n(c1=O)[C@H](c1ccoc1)c1[nH]c3ccccc3c1C2 [(3aR,10R)-2-Butyl-10-furan-3-yl-3a,4,9,10-tetrahydro-2,9,10a-triaza-cyclopenta[b]fluorene-1,3-dione]
pIC50 [1]: 7.00

Structure (SMILES): COc1ccc([C@@H]2c3[nH]c4ccccc4c3Cc3c(O)n(Cc4ccccc4)c(=O)n32)cc1 [(3aR,10R)-2-Benzyl-10-(4-methoxy-phenyl)-3a,4,9,10-tetrahydro-2,9,10a-triaza-cyclopenta[b]fluorene-1,3-dione]
pIC50 [2]: < 5.00
pIC50 (Phosphodiesterase): < 5.00

More lines, now with the values ahead:

pIC50 [1]: 7.52
Structure (SMILES): CCCCn1c(O)c2n(c1=O)[C@H](c1ccsc1)c1[nH]c3ccccc3c1C2 [Cis-2-Butyl-10-thiophen-3-yl-3a,4,9,10-tetrahydro-2,9,10a-triaza-cyclopenta[b]fluorene-1,3-dione]

pIC50 [1]: 7.70
Structure (SMILES): COc1ccc([C@H]2c3[nH]c4ccccc4c3Cc3c(O)n(Cc4cccnc4)c(=O)n32)cc1 [(3aR,10S)-10-(4-Methoxy-phenyl)-2-pyridin-3-ylmethyl-3a,4,9,10-tetrahydro-2,9,10a-triaza-cyclopenta[b]fluorene-1,3-dione]

pIC50 [1]: 6.52
Structure (SMILES): CCCCn1c(O)c2n(c1=O)[C@H](c1ccncc1)c1[nH]c3ccccc3c1C2 [Cis-2-Butyl-10-pyridin-4-yl-3a,4,9,10-tetrahydro-2,9,10a-triaza-cyclopenta[b]fluorene-1,3-dione]

pIC50 [1]: 7.70
Structure (SMILES): COc1ccc([C@H]2c3[nH]c4ccccc4c3Cc3c(O)[nH]c(=O)n32)cc1 [(3aR,10S)-10-(4-Methoxy-phenyl)-3a,4,9,10-tetrahydro-2,9,10a-triaza-cyclopenta[b]fluorene-1,3-dione]

pIC50 [2]: < 5.00
pIC50 (Phosphodiesterase): < 5.00
Structure (SMILES): CCCCn1c(O)c2n(c1=O)[C@@H](c1ccc(OC)cc1)c1[nH]c3ccccc3c1C2 [(3aR,10S)-2-Butyl-10-(4-methoxy-phenyl)-3a,4,9,10-tetrahydro-2,9,10a-triaza-cyclopenta[b]fluorene-1,3-dione]
